The results in this text go back to ChEMBL document CHEMBL1156129, “Synthesis, structure-activity relationships, and characterization of novel nonsteroidal and selective androgen receptor modulators” (J Med Chem, 2009).

Series [1] can be described thus: Plasma concentration in Beagle dog at 10 mg/kg, po after 6 hrs. The series is classed as ADME, organism-based, Canis lupus familiaris. Also on record: dose 10 mg/kg, route oral.
For a further series, the system named is Liver microsomes. Description: Metabolic stability in human liver microsomes assessed as intrinsic clearance. Format: ADME, Microsome.
The nature of series [2]: AUC (0 to infinity) in Beagle dog at 1 mg/kg, iv. The series is classed as ADME, organism-based, Canis lupus familiaris. On the set-up: dose 1 mg/kg, route intravenous, time infinity. As to conditions: plasma.
Series [3] in a line: Agonist activity at androgen receptor LBD T877A mutant in mouse NIH3T3 cells transiently transfected with beta-galactosidase reporter gene assessed as cellular transformation by R-SAT assay relative to dihydrotestosterone. Format: functional. The gist of the method:
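AR expression vector transiently co-transfected (Polyfect) with β-galactosidase and coactivators SRC1, DRIP205 and GRIP1 into NIH-3T3 fibroblasts at 60-70% confluency. ONPG substrate added, absorbance read at 420 nm. EC50 from a hyperbolic fit. Mean ± SEM of three or more independent experiments.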
A general note: A reporter such as luciferase makes a cellular process visible.

The subject of a further series is Rattus norvegicus. Description: Anabolic effect in castrated rat levator ani muscle assessed as reversal of ORX-induced atrophy at 1 mg/kg/day sc using osmotic pump after 14 days. The series is classed as functional. As to conditions: route subcutaneous. The gist of the method:
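Orchiectomized male rats received compound by subcutaneous osmotic pump for 14 days at 0.1-3 (mg/kg)/day. […] Levator ani and ventral prostate were weighed after 2 weeks and compared with sham-operated vehicle-treated controls, expressed as reversal of ORX-induced atrophy.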

Series [4] in a line: Plasma concentration in Sprague-Dawley rat at 10 mg/kg, po after 480 mins. Also on record: dose 10 mg/kg, route oral. The series is classed as ADME, organism-based.
A short description of series [5]: Oral bioavailability in Sprague-Dawley rat at 10 mg/kg, po. Format: ADME, organism-based. The settings on record: in vivo.
Series [6] is described as follows: Plasma concentration in Sprague-Dawley rat at 10 mg/kg, po after 240 mins. Format: ADME, organism-based. Also on record: dose 10 mg/kg, route oral.
The nature of series [7]: AUC (8 hrs) in Sprague-Dawley rat at 10 mg/kg, po. Format: ADME, organism-based. On the set-up: time < 8 hr, dose 10 mg/kg, route oral. As to conditions: plasma.
Series [8] in a line: Plasma concentration in Beagle dog at 1 mg/kg, iv after 4 hrs. Format: ADME, organism-based, Canis lupus familiaris. On the set-up: dose 1 mg/kg, route intravenous.
A short description of series [9]: Plasma concentration in Sprague-Dawley rat at 1 mg/kg, iv after 1 min. Format: ADME, organism-based. On the set-up: dose 1 mg/kg, route intravenous.
A short description of series [10]: Cmax in Sprague-Dawley rat at 1 mg/kg, iv. The settings on record: in vivo. The series is classed as ADME, organism-based. On the set-up: dose 1 mg/kg, route intravenous.
Series [11] in a line: Plasma concentration in Sprague-Dawley rat at 10 mg/kg, po after 10 mins. Format: ADME, organism-based. On the set-up: dose 10 mg/kg, route oral.
Series [12] can be described thus: Half life in Sprague-Dawley rat at 1 mg/kg, iv. The series is classed as ADME, organism-based. Also on record: dose 1 mg/kg, route intravenous. As to conditions: in vivo.
A short description of series [13]: Plasma concentration in Sprague-Dawley rat at 1 mg/kg, iv after 240 mins. The series is classed as ADME, organism-based. On the set-up: dose 1 mg/kg, route intravenous.
Series [14] can be described thus: Plasma concentration in Beagle dog at 10 mg/kg, po after 8 hrs. On the set-up: dose 10 mg/kg, route oral. Format: ADME, organism-based, Canis lupus familiaris.
Series [15] is described as follows: Plasma concentration in Beagle dog at 1 mg/kg, iv after 0.5 hrs. The series is classed as ADME, organism-based, Canis lupus familiaris. On the set-up: dose 1 mg/kg, route intravenous.
Series [16] in a line: Cmax in Sprague-Dawley rat at 10 mg/kg, po. Format: ADME, organism-based. On the set-up: dose 10 mg/kg, route oral. The settings on record: in vivo.
For the next series, the target named is T1, Androgen receptor (Homo sapiens, UniProt P10275).
T1 sequence (P10275 whole entry): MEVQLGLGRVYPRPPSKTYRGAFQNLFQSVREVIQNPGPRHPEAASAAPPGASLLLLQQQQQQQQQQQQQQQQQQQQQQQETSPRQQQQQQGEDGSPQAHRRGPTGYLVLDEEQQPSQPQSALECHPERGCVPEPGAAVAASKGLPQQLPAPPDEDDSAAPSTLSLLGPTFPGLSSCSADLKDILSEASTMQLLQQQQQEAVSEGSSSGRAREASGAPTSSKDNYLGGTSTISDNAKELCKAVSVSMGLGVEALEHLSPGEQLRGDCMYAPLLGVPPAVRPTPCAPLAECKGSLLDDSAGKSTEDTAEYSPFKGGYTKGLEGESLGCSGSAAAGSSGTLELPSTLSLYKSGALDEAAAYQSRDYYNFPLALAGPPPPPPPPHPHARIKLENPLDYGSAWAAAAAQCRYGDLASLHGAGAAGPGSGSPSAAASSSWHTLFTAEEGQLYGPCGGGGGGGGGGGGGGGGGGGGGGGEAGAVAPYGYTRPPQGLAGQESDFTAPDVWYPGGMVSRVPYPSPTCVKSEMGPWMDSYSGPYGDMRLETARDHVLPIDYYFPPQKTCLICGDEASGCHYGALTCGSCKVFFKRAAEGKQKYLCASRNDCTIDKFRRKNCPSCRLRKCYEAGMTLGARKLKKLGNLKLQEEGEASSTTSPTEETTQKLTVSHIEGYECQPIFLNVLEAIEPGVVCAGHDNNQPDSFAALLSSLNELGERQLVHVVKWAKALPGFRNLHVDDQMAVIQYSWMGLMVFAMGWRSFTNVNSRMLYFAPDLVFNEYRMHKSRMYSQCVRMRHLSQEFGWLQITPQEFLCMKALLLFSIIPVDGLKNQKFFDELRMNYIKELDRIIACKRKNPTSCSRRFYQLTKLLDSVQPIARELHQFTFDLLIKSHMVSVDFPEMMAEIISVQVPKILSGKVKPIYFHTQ
Description: Agonist activity at androgen receptor in human MDA-KB2 cells transfected with MMTV linked luciferase assessed as transcriptional activation by luciferase reporter gene assay.

For the compound `Cc1c(N2[C@@H]3CC[C@H]2C[C@@](C)(O)C3)ccc(C#N)c1Cl`, the concentration at 6 h in series [1] stood at 104 ng/mL. For the same compound, the CL in the series on Liver microsomes amounted to 28 uL/ml.millig. The same compound registered an AUC(0-inf) in series [2] of 394 ng·h/mL. Also, the Efficacy in [3] was determined as 37%. In the series with Rattus norvegicus, the Activity turned out to be 67%. In addition, the concentration at 8 h was 253 ng/mL in [4] and 60.6 ng/mL in [14]. Also, the bioavailability in series [5] is 38%. The concentration at 4 h in series [6] turned out to be 353 ng/mL; in series [8], 18.5 ng/mL; in [13], 45.4 ng/mL. This compound had an AUC at 8 h in series [7] of 2370 ng·h/mL. Besides, the concentration at 1 min in [9] was found to be 824 ng/mL. Moreover, the Cmax in series [10] amounted to 882 ng/mL; in series [16], 421 ng/mL. This compound also returned a concentration at 10 min in series [11] of 148 ng/mL. This compound had a half-life in [12] of 2.46 h. The same compound gave a concentration at 0.5 h in series [15] of 190 ng/mL. For the same compound, the EC50 at Androgen receptor is 0.251 nM.

Usually AUC(0-inf) stands for the area under the concentration-time curve extrapolated to infinity. As usually defined, the bioavailability is the share of a dose that reaches the circulation, judged against a reference dose that is usually intravenous. High values mean much systemic uptake, low ones little systemic uptake. One may read the AUC as concentration integrated over time. What is called Cmax is the maximum level reached in the sampled fluid or tissue. For orientation: half-life means how long it takes for the measured level to halve. A lower half-life goes with fast loss. As usually defined, the EC50 is the concentration needed to bring the measured effect to its halfway point.
